Vif imaging – blocks HIV Vif function. HEK293T cells, Vif self-association by quenched fluorescence, imaging, 24 h. inhibition, % at 7.49 µM. 340,000 tested, 0.35% active. AID 602346; in the data active means inhibition above about 50%, passing the limit was not always enough; inconclusive means no clear call, values can overlap the other calls; inactive means below about 31%
FN deposit inh – fibronectin deposition inhibition; AID 743247; 350,000 tested, 0.086% active; inhibition, % at 12.6 µM; AH1F fibroblasts, Alexa488-fibronectin deposition fluorescence, overnight;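 active means mean inhibition across replicates of 30% or more, regardless of how many single replicates reach that level; inconclusive means mean under 30% yet at least half of replicates reach 30%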;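 further: positive control wells lacked labelled fibronectin entirely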
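Test system: AH1F fibroblast monolayer depositing Alexa488-labelled fibronectin into matrix. Input: 10000 cells per well. Technique: fluorescence, ex 485 nm, em 525 nm. Buffer or medium: DMEM plus 2% serum, read in PBS. Timing: 1 h cell adhesion before compound, then overnight fibronectin incubation. Compound: single dose, pinned. Read-out basis: inhibition from reduced deposited-fibronectin fluorescence.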
HIV Env fusion – inhibitors of HIV Env-mediated cell fusion | HeLa-JRFL Env/CEM21 cell fusion, luciferase | inhibition, % at 12.3 µM | 360,000 tested, 1.1% active | AID 651610;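 active means mean replicate inhibition score of at least 50 and every replicate individually at or above 50; inconclusive means only one of the two criteria met; inactive means mean below 50 and not all replicates reaching 50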;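 further: 0% = plate neutral controls and 100% = maraviroc near 300 nM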
miR-122 sensor – inhibitors of miR-122 in Huh7 cells. Huh7 miR-122 Renilla luciferase sensor, 48 h; neutral wells = 0, positive control = 100. activation (reporter increase), % at 12.5 µM. 340,000 tested, 0.3% active. AID 602342;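 active means mean replicate activation score at least 90 and every replicate individually at or above 90; inconclusive means only one of the two criteria met; inactive means neither criterion met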;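 further: higher luciferase means less miR-122 activity so hits act as miR-122 inhibitors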
rRNA inh HTS – selective bacterial rRNA inhibition in E. coli; E. coli WT GFP vs humanized-ribosome RFP mutants, fluorescence, 24 h; active compounds read low; DMSO median 0, no signal -100; GFP signal change (wild-type ribosome), % (concentration not given with the values); 350,000 tested, 1.6% active; AID 720706;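 active means significant combined selectivity score with lowered wild-type GFP, culture density cut under 30%, mutant RFP and density less affected; inactive means any of these conditions unmet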
S100A4 MyoIIA – S100A4-myosin IIA interaction inhibition | S100A4/TAMRA-MyoIIA peptide fluorescence polarization | inhibition, % at 10.7 µM | 360,000 tested, 0.14% active | AID 652163;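 active means mean inhibition of at least 70% across replicates, with every replicate also reaching that level; inconclusive means mean inhibition reaches 70% but some replicates fall short; inactive means mean inhibition below 70%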
Target sequence (P26447 whole entry, looked up): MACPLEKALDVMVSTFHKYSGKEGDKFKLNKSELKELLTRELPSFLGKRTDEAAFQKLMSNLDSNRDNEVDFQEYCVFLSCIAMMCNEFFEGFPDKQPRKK
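Material: human S100A4 monomer with TAMRA-labelled myosin IIA peptide; buffer or medium: HEPES pH 7.2 with CaCl2, KCl, NaCl, DTT, Triton; compound dosing: one concentration per compound; schedule: 5 min incubation before reading; benchmarks: neutral control DMSO, positive control TFP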
An asterisk follows results filed as active; ? = inconclusive; / = no result given; [ ] = remark or other dose. An excerpt weighted towards active compounds, which were near 2.6% of everything screened.

SMILES	Vif imaging	FN deposit inh	HIV Env fusion	miR-122 sensor	rRNA inh HTS	S100A4 MyoIIA
Cc1ccc(S(=O)(=O)Nc2ccc(SC(F)F)cc2)c(C)c1	61*	/	/	/	/	/
O=C(C[C@H]1CC[C@@H](NS(=O)(=O)c2ccccc2)[C@H](CO)O1)NCCN1CCCCC1	/	/	2[16.7 µM]	/	0	12
CC(=O)c1cccc(NC(=O)Nc2cnn(Cc3ccc(F)cc3)c2)c1	/	/	/	/	-22*	1
C[C@H](CO)N1C[C@H](C)[C@H](CN(C)Cc2ccc(Cl)c(Cl)c2)Oc2ccc(NC(=O)Nc3ccc(C(F)(F)F)cc3)cc2CC1=O	/	6	41[16.7 µM]	8[16.7 µM]	1	9
Cc1ccc(NS(=O)(=O)c2ccc(NC(=O)C3CC3)cc2)cc1C	-1	2	3	-2	-24*	-8
C[C@@H]1CCCCO[C@@H](CN(C)Cc2ccccc2)[C@H](C)CN([C@H](C)CO)C(=O)c2cc(NC(=O)Nc3ccc4c(c3)OCO4)ccc2O1	/	6	-63[16.7 µM]	-4[16.7 µM]	2	-13
C[C@@H]1CCCCO[C@H](CN(C)C(=O)Cc2ccccc2)[C@H](C)CN([C@@H](C)CO)C(=O)c2cc(NC(=O)Nc3ccc(C(F)(F)F)cc3)ccc2O1	/	/	22[16.7 µM]	-14[16.7 µM]	1	7
Cc1sc2ncnc(N3CCN(c4ncccn4)CC3)c2c1C	-9	/	/	-5	/	/
C=CC(C)(O)CCCC(C)CCCC(C)CCCC(C)C (stereo unspecified)	160*	/	/	0	4	-1
Cc1ccc(C(=O)NC(C#N)=C(Cl)Cl)cc1	/	24	-152	/	-27*	-1
COc1ccc(C2c3c(ncn(CCCO)c3=N)Oc3ccc4ccccc4c32)cc1 (stereo unspecified)	-1	0	9	-4	-47*	-6
OC[C@H]1Nc2ccc(C#Cc3ccc(F)cc3)cc2[C@H]2[C@@H]1CCN2Cc1nccs1	/	5	/	-1[16.7 µM]	-8	/
O=C(NC1CCCCC1)C(c1ccnc2ccccc12)n1c(=O)c(-c2ccco2)nc2ccccc21 (stereo unspecified)	/	-6	10	/	0	-7
COc1ccc(C)cc1NC(=O)CSc1nnc(CC(=O)Nc2cccc(C(F)(F)F)c2)n1C	-7	14	80*	2	/	/
O=S(=O)(N[C@@H]1CC[C@@H](CCn2cc(-c3ccccc3F)nn2)O[C@H]1CO)c1ccc(Cl)cc1	/	-4	22[16.7 µM]	/	-4	-6
CC1=CC(C)(C)N2C(=O)C(=O)c3cc(OC(=O)c4ccco4)cc1c32	-7	11	11	6	-23*	2
CCOC(=O)NC(=O)COC(=O)CCCSc1nc2ccccc2s1	?	2	16	/	-27*	-1
COC(=O)c1sccc1NC(=O)c1ccc(C)cc1	7	-5	1	5	3	-3
COc1ccc(CCNc2ccncn2)cc1OC	3	1	-40	/	/	/
CC(C)C[C@H](NC(=O)c1[nH]cnc1C(=O)N[C@@H](Cc1ccccc1)C(=O)OC(C)(C)C)C(=O)OCc1ccccc1	15	-6	58*	4	10	-2
CCCNC(=O)Nc1ccc2c(c1)OC[C@H](C)N(C(=O)C1CC1)C[C@H](C)[C@H](OC)CN(C)C2=O	/	14	/	/	0	4
COc1cc(CNC(C)c2ccccc2)cc(Cl)c1OCC(=O)Nc1ccccc1 (stereo unspecified)	-8	26	71*	/	-44	-6
COC(=O)COc1ccc(S(=O)(=O)NCCC2=CCCCC2)cc1	1	/	/	-1	/	/
C[C@H](CO)N1C[C@H](C)[C@@H](CN(C)C(=O)c2ccccc2)OCCCC[C@H](C)Oc2ccc(NC(=O)Nc3ccc(C(F)(F)F)cc3)cc2C1=O	/	/	-27[16.7 µM]	10[16.7 µM]	2	-3
Cc1ccc(-c2cc(C(=O)Nc3c(C)n(C)n(-c4ccccc4)c3=O)[nH]n2)c(O)c1C	0	-6	-26	/	-20*	0
SMILES	Vif imaging	FN deposit inh	HIV Env fusion	miR-122 sensor	rRNA inh HTS	S100A4 MyoIIA
COc1ccc(S(=O)(=O)N(C)C[C@H]2Oc3ccc(NC(=O)Cc4cn(C)c5ccccc45)cc3CC(=O)N([C@H](C)CO)C[C@@H]2C)cc1	/	/	-12[16.7 µM]	-9[16.7 µM]	-4	-5
CC(C)NC(=O)Nc1cccc2c1O[C@H](CN(C)S(=O)(=O)c1ccccc1)[C@H](C)CN([C@@H](C)CO)C2=O	/	-4	/	-1[16.7 µM]	4	12
C[C@H]1CN([C@@H](C)CO)S(=O)(=O)c2ccc(-c3cccc(C#N)c3)cc2O[C@H]1CN(C)C	/	3	22[16.7 µM]	-4[16.7 µM]	1	1
C[C@@H]1CN([C@@H](C)CO)C(=O)c2cc(C3=CCCCC3)cnc2O[C@@H]1CN(C)C(=O)c1ccc2c(c1)OCO2	/	/	7[16.7 µM]	8[16.7 µM]	8	12
Cc1ccc(NC(=O)c2c(-c3ccccc3Cl)noc2C)nc1	-4	-7	10	/	22	-7
COc1cccc([C@@H]2CC=C(C(=O)O)[C@H](c3cccc(Cl)c3)N2S(=O)(=O)c2ccc(C)cc2)c1	/	3	4	/	-32*	-2
CC(C)(C)n1nnnc1C(c1cccnc1)N1CCN(C2CCCCC2)CC1 (stereo unspecified)	-3	2	65*	-15	/	/
CO[C@@H]1CN(C)C(=O)c2cc(NC(C)=O)ccc2OC[C@@H](C)N(C(=O)CC2CC2)C[C@@H]1C	/	-8	3[16.7 µM]	20[16.7 µM]	0	-7
CC(C)c1nnc(NC(=O)CSc2nc3ccccc3[nH]2)s1	-3	10	-19	-6	-28*	-2
CN(c1ccccc1)S(=O)(=O)c1ccc(NC(=O)c2ccc(F)cc2)cc1	-9	-2	4	/	-28*	0
COCC(=O)N1C[C@@H](C)[C@H](OC)CN(C)C(=O)c2ccc(NC(=O)c3cnccn3)cc2OC[C@@H]1C	/	-9	5[16.7 µM]	/	-2	2
Cc1cc(Cl)ccc1OCC(=O)NCCOc1nc(N2CCOCC2)nc(N2CCOCC2)n1	17	29	94*	-6	/	/
CC(C)NC(=O)N(C)C[C@@H]1Oc2ccc(NC(=O)C3CCCCC3)cc2CC(=O)N([C@@H](C)CO)C[C@H]1C	/	/	20[16.7 µM]	7[16.7 µM]	1	4
COc1ccc(NC(=O)N(C)C[C@@H]2Oc3ccc(NS(=O)(=O)c4ccc(C)cc4)cc3C(=O)N([C@H](C)CO)C[C@@H]2C)cc1	/	/	17[16.7 µM]	9[16.7 µM]	1	/
C[C@@H]1CCCCO[C@@H](CN(C)C(=O)c2ccccc2)[C@H](C)CN([C@@H](C)CO)C(=O)c2cc(NC(=O)c3ccccc3)ccc2O1	/	-3	-3[16.7 µM]	-7[16.7 µM]	-21*	-5
Cc1ccc(CNC(=O)CSc2nc3ccccc3c(=O)n2CC2CCCO2)cc1 (stereo unspecified)	-7	7	/	-8	/	-10
CCC(=O)N1CCCc2cc(S(=O)(=O)N3CCN(c4ncccn4)CC3)ccc21	5	2	10	5	1	-8
O=[N+]([O-])c1ccc(N2CCN(Cc3ccccc3)CC2)c2c1no[n+]2[O-]	114*	/	-315	3	-4	44

Assay outcomes deposited in PubChem BioAssay by Broad Institute.
